The list is not random: actives were taken first. Their share in the collection is about 3.7%.
KCNQ1 block: blocks the human KCNQ1 potassium channel; P51787; CHO-K1 KCNQ1, FluxOR thallium flux fluorescence; hits give high values; B-score at 10 µM; 1.3% of 310,000 active; AID 2642;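 active = compounds whose thallium flux B-score, printed positive for inhibition, exceeds three library SD while starting fluorescence stays within three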;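 note: channel opened by potassium depolarization with thallium stimulus after 20 min compound exposure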
KCNQ1 act: potentiates or activates the human KCNQ1 potassium channel; B-score at 10 µM; P51787; 0.35% of 310,000 active; CHO-K1 KCNQ1, thallium flux FluxOR fluorescence; hits give high values;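 active = fluorescence ratio B-score, a plate-corrected score, at least three library SD, with initial intensity B-score within 5 SD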
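System: CHO-K1 cells stably expressing KCNQ1 / Medium: assay buffer for compound exposure, DMSO matched across wells / Reagent: thallium- and potassium-containing depolarizing buffer / Compound: one concentration, matched DMSO / Incubation: 20 min compound pretreatment at room temperature / Measured by: kinetic FluxOR fluorescence, 10 s baseline plus 110 s post-stimulus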
KCNK3 inh: human KCNK3 channel inhibition, primary screen; B-score at 10 µM; 0.84% of 340,000 active; CHO-KCNK3 thallium flux, FluxOR fluorescence; hits give low values; O14649;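 active = B-score under library mean minus 4 SD, starting fluorescence ratio at most library mean plus 5 SD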;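 note: more negative B-score means stronger inhibition of thallium flux through KCNK3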
Target sequence (O14649 whole entry, looked up): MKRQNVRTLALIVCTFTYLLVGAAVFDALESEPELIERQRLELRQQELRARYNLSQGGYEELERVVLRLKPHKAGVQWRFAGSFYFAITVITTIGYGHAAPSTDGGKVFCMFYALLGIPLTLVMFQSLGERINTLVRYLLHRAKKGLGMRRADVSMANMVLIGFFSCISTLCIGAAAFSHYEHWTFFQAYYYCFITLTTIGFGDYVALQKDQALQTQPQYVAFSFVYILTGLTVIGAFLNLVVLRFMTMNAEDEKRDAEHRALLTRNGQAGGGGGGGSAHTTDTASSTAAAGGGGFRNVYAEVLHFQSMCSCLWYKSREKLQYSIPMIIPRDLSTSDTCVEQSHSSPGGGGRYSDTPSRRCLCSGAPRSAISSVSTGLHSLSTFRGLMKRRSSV
hERG protect: compounds protecting human hERG from proarrhythmic drug block. Q12809. CHO-hERG, FluxOR thallium flux, dofetilide IC70 present. activation (rescue from dofetilide block), less the hit threshold, % at 10 µM. 0.51% of 310,000 active;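 active = activation above the mean of controls blocked by dofetilide plus 5 SD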;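 note: thallium influx through hERG after potassium depolarization seen as dye fluorescence rise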
KCNK9 block: inhibitors of human KCNK9 two-pore domain potassium channel | Q9NPC2 | HEK293 KCNK9, FluxOR thallium flux fluorescence; hits give low values | B-score at 10 µM | 1.2% of 310,000 active;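 active = ratio B-score over 3 SD below the library mean, with starting fluorescence within 5 SD of its mean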;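 note: negative B-score means less thallium flux so channel inhibition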
Kir21 inh: Kir2.1 (mouse) channel inhibition; HEK293-Kir2.1, FluxOR thallium flux fluorescence; hits give low values; B-score at 10 µM; 0.85% of 310,000 active; P35561;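 active = fluorescence ratio B-score at or below minus 3 SD of library scores, with starting-brightness B-score within 2 SD, cut at about -4.2 in these data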;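 note: channel flux triggered by added potassium and thallium sulfate stimulus; B-score of peak minus minimum fluorescence over baseline after thallium stimulus; more negative B-score means stronger Kir2.1 block with less thallium influx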
A number is an active result; n = inactive; x = not tested or not shown.

SMILES | KCNQ1 block | KCNQ1 act | KCNK3 inh | hERG protect | KCNK9 block | Kir21 inh
COc1ccc(Cn2nnnc2C(C(C)C)N(Cc2ccco2)Cc2cccs2)cc1 (centres undefined) | n | n | n | n | -7.6 | n
CC[n+]1c(/C=C/N(C)c2ccccc2)oc2ccc(F)cc21 | n | n | n | n | n | n
Cc1ccc([N+](=O)[O-])cc1NC(=O)c1ccc(C(C)(C)C)cc1 | 9 | n | n | n | n | n
O=C(CN1CCN(c2ccccc2)CC1)Nc1ccncc1 | n | n | n | n | n | n
C1=CC2=NC34CCCCC3CC3=C(CCCC3)N4C2=CC1=NC1CCCCC1 (centres undefined) | 7 | n | n | n | n | n
Cc1cc(C(C)(C)C)cc(C)c1C[n+]1ccc2ccccc2c1 | 7 | n | n | n | n | n
Cc1ccc(C(=O)OCC(=O)c2c[nH]c3ccccc23)cc1 | n | n | n | n | n | n
COc1ccc(/C=C/C(=O)Nc2ccccc2C(=O)O)cc1 | n | n | n | 32 | n | n
Cc1cccc(-c2noc(-c3cc4ccccc4oc3=O)n2)c1 | n | n | n | n | n | n
CCSc1nsc(NC(=O)Nc2ccccc2F)n1 | n | n | n | n | n | n
c1ccc(-c2nc(-c3cccs3)[nH]c2-c2ccccc2)cc1 | n | n | n | n | n | n
CC(Oc1cccc(Cl)c1)C(=O)NCc1ccc(S(N)(=O)=O)cc1 (centres undefined) | n | n | n | n | n | n
COC(=O)C1=C(C)N=c2s/c(=C/c3ccoc3)c(=O)n2C1c1ccccc1 (centres undefined) | 9 | n | n | n | n | n
CCCCCCN=C(C)c1ccccc1O | n | n | n | n | n | n
c1ccc(CSc2ccc(-c3ccccn3)nn2)nc1 | n | n | n | n | n | n
CCC(=NN=C(CC)c1ccccc1O)c1ccccc1O | x | x | -9.9 | x | x | x
O=C(c1ccccc1)n1c(=O)cc[nH]c1=O | n | n | n | n | n | n
Nc1ccc2nc3c(=O)n(CCc4ccccc4)c(=O)[nH]c3nc2c1 | 8 | n | n | n | n | n
CCCCc1nc2ccccc2c(=O)n1NC(=O)c1c(O)c2c(n(CC(C)C)c1=O)CCCC2 | 6 | n | n | n | n | n
C=CCN1C=CC(=CC=C(C#N)C#N)C=C1 | 7 | n | n | n | n | n
CCOc1ccc(S(=O)(=O)N(CC(=O)N2CCC(C(N)=O)CC2)c2ccc(F)cc2)cc1 | n | n | n | n | n | n
COC(=O)c1cc(=O)n(Cc2ccc3c(c2)OCO3)c(=Nc2ccccc2)s1 | n | n | n | n | n | n
CCOc1ccc(CCNC(=O)CN2CCN(Cc3ccccc3C)C2=O)cc1OCC | n | n | n | n | n | n
O=C(c1ccc(Cl)cc1)C1C2C(=O)N(c3ccccc3)C(=O)C2C2CCCN21 (centres undefined) | n | n | n | n | n | n
O=C(Oc1ccc(Br)cc1C(=S)N1CCOCC1)c1ccc(F)cc1 | n | n | n | n | n | n
SMILES | KCNQ1 block | KCNQ1 act | KCNK3 inh | hERG protect | KCNK9 block | Kir21 inh
CC1CCC(n2c(=S)[nH]c3ccccc3c2=O)CC1 (centres undefined) | n | 56 | n | 18 | n | n
Cc1ccc(C(=O)C(C)OC(=O)Cc2c[nH]c3ccccc23)cc1 (centres undefined) | n | n | n | n | n | -5.2
CC(C)(C)c1ccc(CN(Cc2ccccc2)C(c2ccccn2)c2nnnn2C(C)(C)C)cc1 (centres undefined) | n | n | n | n | -7.4 | n
COc1ccc(-c2cc(C(=O)OCC(=O)N3CCOCC3)c3ccccc3n2)cc1 | x | x | n | x | x | x
COc1cccc2sc(Nc3nnc(-c4ccc(F)cc4)o3)nc12 | n | 94 | n | 45.6 | n | n
CC(=O)N1Cc2ccccc2C(C)CC12CCCCC2 (centres undefined) | n | n | n | n | n | -7.3
CCC1CCCCN1c1nc(-c2ccncc2)nc2ccccc12 (centres undefined) | n | n | n | n | -6.8 | n
CCCn1c(N)c(C(=O)COc2ccc(Br)cc2F)c(=O)n(C)c1=O | n | n | n | n | n | n
CN1CCN(S(=O)(=O)c2cccc(C(=O)N3CCN(c4ccccc4F)CC3)c2)CC1 | x | x | n | x | x | x
C=CCC1(CC=C)CCCN1C(=O)c1cc(COc2ccccc2SC)on1 | 7 | n | n | n | n | n
CCOC(=O)/C(C)=N/NC(=O)c1cccc([N+](=O)[O-])c1 | n | n | n | 11.7 | n | n
Cc1ccc(S(=O)(=O)N2CCN(C3CC(=O)N(Cc4ccccc4)C3=O)CC2)cc1C (centres undefined) | n | n | n | n | n | n
